For assay [1], the system named is A549. The assay can be described thus: (§1) Cytotoxicity potentiation of Topotecan in human lung carcinoma A549 cells by the compound as potentiation factor at 50% growth inhibition. The class given is functional. The essentials:
(§2)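 Cells were seeded 16–24 h before treatment, then exposed continuously for 5 days to increasing concentrations of temozolomide or topotecan, with or without 0.4 μM PARP-1 inhibitor. Final DMSO was 1%. Relative cell number was measured by SRB assay. Growth IC50 values came from point-to-point analysis of growth curves. PF50 = IC50 of cytotoxic agent alone / IC50 with inhibitor. Data are mean ± SEM of three independent experiments.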

Assay [2] deals with T1, Poly [ADP-ribose] polymerase 1 (Homo sapiens, UniProt P09874).
Assay [3] relates to A549. The assay can be described thus: Cytotoxic potentiation of Topotecan (TP) by the compound in human lung carcinoma A549 cell line. The class given is functional, cell-based. The essentials:
as §2

The subject of assay [4] is LoVo. The assay can be described thus: Cytotoxic potentiation of Tomozolomide (TM) by the compound in human colorectal carcinoma LoVo cell line. The class given is functional, cell-based. A digest of the protocol: as §2
Assay [5] relates to LoVo. The assay can be described thus: Cytotoxic potentiation of Topotecan (TP) by the compound in human colorectal carcinoma LoVo cell line. The assay is classed as functional, cell-based. A digest of the protocol: as §2
Assay [6] relates to SW-620. The assay can be described thus: Cytotoxic potentiation of Topotecan (TP) by the compound in human colon carcinoma SW620 cell line. The class given is functional, cell-based. A digest of the protocol:
as §2

The subject of assay [7] is SW-620. The assay can be described thus: Cytotoxicity potentiation of Topotecan in human lung carcinoma SW620 cell line by the compound as potentiation factor at 50% growth inhibition. The assay is classed as functional. The following applies: in the assay text read “human colon carcinoma” for “human lung carcinoma”. A digest of the protocol:
as §2

Assay [8] concerns A549. The description is as §1. The assay is classed as functional. A digest of the protocol:
as §2
The source holds these as a separate data set.

For assay [9], the target named is T1, Poly [ADP-ribose] polymerase 1. The source holds these as a separate data set.
Assay [10] concerns LoVo. The assay can be described thus: Cytotoxic potentiation of Topotecan (TP) by the compound in (human colorectal cancer LoVo cell line. The assay is classed as functional, cell-based. A digest of the protocol:
as §2

Where only a bound is given, the exact number is not on record here.

These results are taken from ChEMBL document CHEMBL1136008, “Novel tricyclic poly(ADP-ribose) polymerase-1 inhibitors with potent anticancer chemopotentiating activity: design, synthesis, and X-ray cocrystal structure” (J Med Chem, 2002).

In general, Ki refers to the equilibrium dissociation constant of an inhibitor or competing ligand from its target. A higher Ki goes with weaker binding. The IC50 is the midpoint of a concentration-inhibition curve.

T1 sequence (P09874 whole entry): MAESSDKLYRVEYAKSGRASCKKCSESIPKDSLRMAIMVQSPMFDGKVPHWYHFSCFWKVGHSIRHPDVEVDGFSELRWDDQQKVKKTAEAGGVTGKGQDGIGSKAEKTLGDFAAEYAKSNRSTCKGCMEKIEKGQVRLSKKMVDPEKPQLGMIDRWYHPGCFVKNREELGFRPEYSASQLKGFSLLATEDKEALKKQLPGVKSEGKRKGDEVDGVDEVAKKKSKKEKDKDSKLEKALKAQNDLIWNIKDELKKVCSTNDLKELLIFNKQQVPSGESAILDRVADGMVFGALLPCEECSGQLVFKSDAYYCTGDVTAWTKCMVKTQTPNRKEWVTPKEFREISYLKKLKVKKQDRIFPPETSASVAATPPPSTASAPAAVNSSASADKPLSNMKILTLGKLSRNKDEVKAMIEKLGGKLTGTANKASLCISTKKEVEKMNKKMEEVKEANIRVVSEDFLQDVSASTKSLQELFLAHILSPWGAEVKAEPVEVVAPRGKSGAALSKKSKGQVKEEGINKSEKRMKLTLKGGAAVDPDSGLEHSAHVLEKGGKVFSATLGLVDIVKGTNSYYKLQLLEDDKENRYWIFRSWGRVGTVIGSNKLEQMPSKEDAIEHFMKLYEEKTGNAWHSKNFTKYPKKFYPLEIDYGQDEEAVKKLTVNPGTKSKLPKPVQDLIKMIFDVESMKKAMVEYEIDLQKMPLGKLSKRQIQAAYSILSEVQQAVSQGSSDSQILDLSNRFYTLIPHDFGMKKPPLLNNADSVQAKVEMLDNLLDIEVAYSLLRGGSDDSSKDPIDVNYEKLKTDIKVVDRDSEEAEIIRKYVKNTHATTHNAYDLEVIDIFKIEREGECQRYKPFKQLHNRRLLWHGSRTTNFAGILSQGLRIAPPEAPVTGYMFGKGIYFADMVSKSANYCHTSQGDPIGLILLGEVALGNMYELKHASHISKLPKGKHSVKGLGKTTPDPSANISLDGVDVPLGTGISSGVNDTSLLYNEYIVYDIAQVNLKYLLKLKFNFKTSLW

On to `Cn1c(-c2ccccc2)c2c3c(cccc31)C(=O)NCC2`, for which the PF50 in the assay with A549 [1] is on record as 1.7.

`Nc1cccc(-c2[nH]c3cccc4c3c2CCNC4=O)c1` returned a Ki in assay [2] of 7 nM.

For the compound `CN(C)Cc1ccc(-c2[nH]c3cccc4c3c2CNC4=O)cc1`, the PF50 with A549 [1] is recorded as 2.2.

With `CN(C)Cc1ccc(-c2[nH]c3cccc4c3c2CCNC4=O)cc1`, in the assay on A549 [1], the PF50 is given as 2.4.

Regarding `O=C1NCCc2c(-c3ccc(Cn4cccc4)cc3)[nH]c3cccc1c23`, the PF50 in the assay on A549 [1] was determined as 2; with SW-620 [7] it was 1.8; in the assay on A549 [8] it was 2. Also, the IC50 in the assay on A549 [3] stood at 12 nM; in the assay on LoVo [4], 76000 nM; with LoVo [5], 6.5 nM; with SW-620 [6], 1.8 nM. The same compound returned a Ki in [9] of 6 nM.

As to `O=C1NCc2c(-c3ccccc3)[nH]c3cccc1c23`, the inhibition constant Ki in assay [2] was under 5 nM.

With `O=C1NCCc2c[nH]c3cccc1c23`, the PF50 with A549 [1] was 1.1.

On to `O=C1NCCc2c(-c3ccc(F)cc3)[nH]c3cccc1c23`, for which the PF50 in the assay on A549 [1] worked out at 2.3.

On to `O=C1NCCc2c(C(c3ccccc3)c3ccccc3)[nH]c3cccc1c23`, for which the inhibitory constant (Ki) in assay [2] was 23 nM. This lies in the double-digit nanomolar range.

In turn, `COc1ccc(-c2[nH]c3cccc4c3c2CCNC4=O)cc1` returned a Ki in [2] of 6 nM.

Consider `N#Cc1[nH]c2cccc3c2c1CCNC3=O`, for which, in assay [2], the Ki was 11 nM.

`COc1[nH]c2cccc3c2c1CCNC3=O`: affinity in [2] was put at a Ki of 10 nM.

In assay [2], `CN(C)Cc1cccc(-c2[nH]c3cccc4c3c2CNC4=O)c1` had a Ki of under 5 nM.

The compound `O=C1NCCc2c(-c3ccc[nH]3)[nH]c3cccc1c23` yielded a Ki in assay [2] of 8 nM.

With `O=C1NCCc2c(O)[nH]c3cccc1c23`, the inhibitory constant (Ki) in assay [2] amounted to 370 nM.

Regarding `O=C1NCCc2c(-c3ccccc3)[nH]c3cccc1c23`, in the assay on A549 [1], the PF50 is 1.8.

Regarding `CN1CCc2c(-c3ccccc3)n(C)c3cccc(c23)C1=O`, the PF50 in the assay with A549 [1] turned out to be 1.2.

Turning to `CC[C@@]1(O)C(=O)OCc2c1cc1n(c2=O)Cc2cc3c(CN(C)C)c(O)ccc3nc2-1` [TOPOTECAN], the figures for the half-inhibitory concentration (IC50) with A549 [3], in the assay with LoVo [10] and with SW-620 [6] were 24 nM, 11.6 nM and 3.2 nM, respectively.

On to `CN(C)Cc1cccc(-c2[nH]c3cccc4c3c2CCNC4=O)c1`, for which the PF50 in the assay with A549 [1] turned out to be 2.1. This compound also came in with a Ki in [2] of 8 nM.

With `Cn1nnc2c(C(N)=O)ncn2c1=O` [TEMOZOLOMIDE], in the assay on LoVo [10] (in the assay text read “Temozolomide (TM)” for “Topotecan (TP)”), the IC50 came out at 595000 nM.

`O=C1NCCc2c(-c3cccc(C(F)(F)F)c3)[nH]c3cccc1c23` returned an inhibitory constant (Ki) in assay [2] of 6 nM.
